The target in series [1] is Matrix metalloproteinase-9 (Homo sapiens) (UniProt P14780). Kind of series: Inhibition of MMP-9 activity in human HT1080 cells at 10 uM by gelatin zymography. The note with it: HT-1080. The series is classed as cell-based. An outline of the steps: (§1)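 HT1080 human fibrosarcoma cells grown in DMEM with 10% FBS; cells treated with compound, 0.5% DMSO as vehicle control, dose series 2.5–10 µM. Conditioned media run on 10% polyacrylamide/0.4% SDS gels containing 2 mg/ml gelatin, non-reducing, 120 V 150 min. Gels washed in 2.5% Triton X-100 30 min, developed overnight at 37 °C (50 mM Tris–HCl pH 7.6, 200 mM NaCl, 5 mM CaCl2, 0.2% Brij-35). Bands quantified densitometrically as % inhibition; triplicates, three independent experiments.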

Series [2] has as its target 72 kDa type IV collagenase (Homo sapiens) (UniProt P08253). As to the kind of experiment: Inhibition of MMP-2 activity in human HT1080 cells at 10 uM by gelatin zymography. The conditions noted are these: HT-1080. In kind it is cell-based. An outline of the steps: as §1
Series [3] in a line: Cytotoxicity against human HT1080 cells up to 7.5 uM. In kind it is cell-based. The conditions noted are these: ht-1080.
Series [4] deals with Matrix metalloproteinase 2/9 (Homo sapiens) (UniProt P08253+P14780). As to the kind of experiment: Inhibition of MMP2/9 in human HT1080 cells assessed as reduction in degradation of fluorescien gelatin at 5 uM after 24 hrs by gelatin degradation assay. The note with it: HT-1080. In kind it is cell-based. The procedure, abridged:
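HT1080 cells exposed to 5 µM compound for 24 h at 37 °C on fluorescent gelatin. Cells then fixed, mounted in antifade reagent and imaged by inverted fluorescence microscopy. Degradation of the fluorescent gelatin compared with control.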

For series [5], the target named is 72 kDa type IV collagenase (Homo sapiens) (UniProt P08253). Kind of series: Inhibition of MMP-2 activity in human HT1080 cells at 5 uM by gelatin zymography. The series is classed as cell-based. The note with it: HT-1080. The procedure, abridged: as §1
The subject of a further series is HT-1080. Kind of series: Inhibition of cell migration in human HT1080 cells at 5 uM after 24 hrs by transwell migration assay. The series is classed as functional, cell-based. The procedure, abridged:
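Transwell migration: 8 × 10^4 HT1080 cells in serum-free medium with compound placed in upper chamber; lower chamber held DMEM with 10% FBS as attractant. After 24 h, non-migrated cells swabbed off; migrated cells stained with crystal violet and counted in five random fields, expressed as % of control.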

Series [6] addresses Matrix metalloproteinase-9 (Homo sapiens) (UniProt P14780). Kind of series: Inhibition of MMP-9 activity in human HT1080 cells by gelatin zymography. In kind it is cell-based. The conditions noted are these: HT-1080. An outline of the steps:
as §1

Series [7] has the same target. As to the kind of experiment: Inhibition of MMP-9 activity in human HT1080 cells at 5 uM by gelatin zymography. The series is classed as cell-based. The conditions noted are these: HT-1080. The procedure, abridged:
as §1

Series [8] has as its target 72 kDa type IV collagenase (Homo sapiens) (UniProt P08253). Kind of series: Inhibition of MMP-2 activity in human HT1080 cells by gelatin zymography. In kind it is cell-based. The conditions noted are these: HT-1080. An outline of the steps:
as §1

Active and inactive are the calls of the source. No cut-off for these calls is given here.

Matrix metalloproteinase-9 (Homo sapiens), sequence (P14780 whole entry): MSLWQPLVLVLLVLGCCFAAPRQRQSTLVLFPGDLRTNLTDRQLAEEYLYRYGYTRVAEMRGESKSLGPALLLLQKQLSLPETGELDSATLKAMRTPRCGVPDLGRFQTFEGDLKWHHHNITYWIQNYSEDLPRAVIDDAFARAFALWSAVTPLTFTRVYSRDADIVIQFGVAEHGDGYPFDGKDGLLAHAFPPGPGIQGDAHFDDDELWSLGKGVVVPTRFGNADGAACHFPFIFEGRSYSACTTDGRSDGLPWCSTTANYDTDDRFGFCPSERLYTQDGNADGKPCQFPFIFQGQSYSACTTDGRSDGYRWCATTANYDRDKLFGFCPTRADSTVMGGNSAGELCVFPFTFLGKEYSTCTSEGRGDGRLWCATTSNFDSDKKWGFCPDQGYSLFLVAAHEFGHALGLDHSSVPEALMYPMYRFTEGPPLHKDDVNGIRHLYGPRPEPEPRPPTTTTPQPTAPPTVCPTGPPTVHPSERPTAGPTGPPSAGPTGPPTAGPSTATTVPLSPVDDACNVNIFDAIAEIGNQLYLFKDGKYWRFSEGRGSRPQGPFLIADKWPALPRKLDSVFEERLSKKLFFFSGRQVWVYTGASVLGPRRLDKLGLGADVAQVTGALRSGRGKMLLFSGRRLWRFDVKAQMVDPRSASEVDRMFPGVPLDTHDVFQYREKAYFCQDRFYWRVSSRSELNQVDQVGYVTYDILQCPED
72 kDa type IV collagenase (Homo sapiens), sequence (P08253 110-660 limits assumed): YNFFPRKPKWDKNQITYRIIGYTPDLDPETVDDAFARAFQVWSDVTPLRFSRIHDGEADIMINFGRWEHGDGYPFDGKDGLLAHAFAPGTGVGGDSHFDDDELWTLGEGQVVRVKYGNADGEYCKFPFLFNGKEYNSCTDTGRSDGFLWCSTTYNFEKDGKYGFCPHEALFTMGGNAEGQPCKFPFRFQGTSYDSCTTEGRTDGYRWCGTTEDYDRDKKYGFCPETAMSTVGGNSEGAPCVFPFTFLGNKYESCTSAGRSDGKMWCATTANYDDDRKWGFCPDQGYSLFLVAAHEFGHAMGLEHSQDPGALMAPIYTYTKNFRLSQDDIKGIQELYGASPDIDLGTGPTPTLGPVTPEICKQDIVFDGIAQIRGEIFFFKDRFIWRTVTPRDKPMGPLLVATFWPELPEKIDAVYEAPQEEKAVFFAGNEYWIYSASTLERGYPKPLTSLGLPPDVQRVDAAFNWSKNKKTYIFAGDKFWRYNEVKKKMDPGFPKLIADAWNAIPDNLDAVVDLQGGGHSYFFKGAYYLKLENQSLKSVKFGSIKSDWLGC
Matrix metalloproteinase 2/9 (Homo sapiens), sequence (P08253 whole entry, looked up): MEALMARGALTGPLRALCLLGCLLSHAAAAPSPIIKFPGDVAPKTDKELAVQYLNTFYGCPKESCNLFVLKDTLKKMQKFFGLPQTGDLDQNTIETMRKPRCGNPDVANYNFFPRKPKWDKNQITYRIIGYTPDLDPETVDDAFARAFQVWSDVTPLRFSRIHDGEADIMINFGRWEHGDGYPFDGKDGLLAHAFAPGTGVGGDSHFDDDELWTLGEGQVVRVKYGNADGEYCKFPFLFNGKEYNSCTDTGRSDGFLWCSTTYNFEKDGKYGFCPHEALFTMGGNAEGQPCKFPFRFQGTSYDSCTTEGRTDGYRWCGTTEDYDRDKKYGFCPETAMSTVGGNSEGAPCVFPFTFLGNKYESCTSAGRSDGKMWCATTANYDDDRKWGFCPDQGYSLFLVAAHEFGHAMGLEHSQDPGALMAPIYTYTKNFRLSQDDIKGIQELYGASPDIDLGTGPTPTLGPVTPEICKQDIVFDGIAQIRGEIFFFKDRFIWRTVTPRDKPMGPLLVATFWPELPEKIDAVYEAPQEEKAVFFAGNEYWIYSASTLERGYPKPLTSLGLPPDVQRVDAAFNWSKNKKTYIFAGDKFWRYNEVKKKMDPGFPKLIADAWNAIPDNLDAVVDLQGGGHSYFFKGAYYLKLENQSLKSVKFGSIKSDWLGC
Matrix metalloproteinase 2/9 (Homo sapiens), sequence (P14780 whole entry, looked up): as the sequence (P14780 whole entry) above

Take `O=c1c(-c2c(/C=C/c3ccccc3)oc3ccccc3c2=O)c(/C=C/c2ccccc2)oc2ccccc12`: the inhibition entry in [1] and in series [2] was “inactive” in each case.
Regarding `COc1ccc(-c2oc3cc(O)cc(O)c3c(=O)c2-c2c(-c3ccc(OC)cc3)oc3cc(O)cc(O)c3c2=O)cc1`, the Activity result in series [3] was “Non-toxic”. Further, the inhibition entry (in series [4]; in the series on HT-1080) was “Active” in each case. The inhibition in series [1] was 90%; in series [5], 60%; in [6] it was “Dose-dependent effect”; in [2], 90%; in series [7], 90%; in [8], “Dose-dependent effect”.
Take `COc1ccc2c(=O)c(-c3c(-c4ccccc4)oc4cc(OC)ccc4c3=O)c(-c3ccccc3)oc2c1`: the inhibition entry in [6] and in series [8] was “inactive” in each case.
For `COc1cc(OC)c2c(=O)c(-c3c(-c4ccccc4)oc4cc(OC)cc(OC)c4c3=O)c(-c3ccccc3)oc2c1`, the inhibition entry in [6] and in [8] was “inactive” each time.
As to `O=c1c(-c2c(-c3ccco3)oc3ccccc3c2=O)c(-c2ccco2)oc2ccccc12`, in series [2], the inhibition result is “Active”.
As to `COc1ccc(-c2oc3ccccc3c(=O)c2-c2c(-c3ccc(OC)cc3)oc3ccccc3c2=O)cc1`, the inhibition result in series [6] and in series [8] was “inactive” in each case.
With `COc1ccccc1-c1oc2ccccc2c(=O)c1-c1c(-c2ccccc2OC)oc2ccccc2c1=O`, the inhibition result in [6] and in series [8] was “inactive” throughout.
Take `COc1ccc(-c2oc3cc(O)cc(O)c3c(=O)c2-c2c(-c3ccc(OC)c(OC)c3)oc3cc(O)cc(O)c3c2=O)cc1OC`: the inhibition entry in series [2] is “Active”.
For the compound `COc1ccc(-c2cc(=O)c3c(O)cc(O)cc3o2)cc1`, the inhibition result in [5] and in series [7] was “inactive” throughout.
As to `O=c1c(-c2c(-c3ccccc3)oc3cc(O)ccc3c2=O)c(-c2ccccc2)oc2cc(O)ccc12`, the inhibition entry in [1] and in series [2] was “inactive” in each case.
With `COc1ccc(-c2oc3cc(OC)cc(OC)c3c(=O)c2-c2c(-c3ccc(OC)cc3)oc3cc(OC)cc(OC)c3c2=O)cc1`, the inhibition entry in [6] and in series [8] was “inactive” in each case.
